Read-outs that look alike come from different tables or passages of the source.
What was measured:
58 cancer cell lines = assay: Spectrum of anticancer activity, 58 cancer cell lines; format: cell-based, human; conditions: 10 μM
Summary of the method: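 Spectrum screen over 58 human cancer cell lines covering leukemia, CNS, prostate, breast, lung and other tumour types, run in the NCI-60 screen at the National Cancer Institute. % growth inhibition per line; counts of lines above 50% and above 100% inhibition, plus mean growth inhibition across the 58 lines.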

[1] = test system: six CNS cancer cell lines; assay: GI50 evaluation, CNS cancer cell lines; format: cell-based, human; conditions: for GI50: Homo sapiens
Summary of the method: (§1)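 GI50 determined per human cancer cell line, grouped by tumour type, with a 3 μM cut-off applied. Per-panel average GI50 and range were calculated. Fold change was taken as the ratio of the average GI50 to that of a reference antitumor ether lipid.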

caspase 8 = assay: Western blot in A549 cells, caspase 8; format: cell-based, human; conditions: 24 h
CDK8 = assay: Western blot in A549 cells, CDK8; format: cell-based, human; conditions: western blot (Fig. S1)
H322M = assay: Cell growth inhibition; format: cell-based; conditions: Homo sapiens, NCI-H322M, read-out: % growth inhibition, H322M
Summary of the method: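 Single-dose screen of non-small cell lung cancer lines (adenocarcinoma, metastatic adenocarcinoma, large cell and squamous carcinoma) with test compound at 10 μM. Read-out is % growth inhibition per cell line. Run as part of the NCI-60 human tumour cell line screen at the National Cancer Institute.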

CDK4 = assay: Western blot in A549 cells, CDK4; format: cell-based, human; conditions: 24 h
eight renal cancer cells = assay: GI50 evaluation, renal cancer cells; format: cell-based, human; conditions: for GI50: Homo sapiens
Summary of the method: as §1

[2] = test system: two prostate cancer cell lines; assay: GI50 evaluation, prostate cancer cell lines; format: cell-based, human; conditions: for GI50: Homo sapiens, read-out: calculated average GI50, prostate cancer
Summary of the method: as §1

[3] = test system: non-small cell lung cancer cell lines; assay: Cell growth inhibition, panel of nine NSCLC cell lines; format: cell-based, human
Summary of the method: as §1

phospho-Rb (p-Rb) = assay: Western blot in A549 cells, phospho-Rb; format: cell-based, human; conditions: 24 h
A549 cells [4] = assay: Cell cycle distribution analysis; format: cell-based, human; conditions: 24 h, different concentrations
Summary of the method: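 A549 lung cancer cells were treated with several concentrations of test compound, stained with propidium iodide for DNA content, and analysed by flow cytometry. Fractions in G0/G1, S and G2/M phases were quantified.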

[5] = test system: seven colon cancer cell lines; assay: GI50 evaluation, colon cancer cell lines; format: cell-based, human; conditions: for GI50: Homo sapiens
Summary of the method: as §1

[6] = test system: ovarian cancer cell lines; assay: GI50 evaluation, ovarian cancer cell lines; format: cell-based, human; conditions: for GI50: Homo sapiens
Summary of the method: as §1

CDK1 = assay: Western blot in A549 cells, CDK1; format: cell-based, human; conditions: western blot (Fig. S1)
CDK6 = assay: Western blot in A549 cells, CDK6; format: cell-based, human; conditions: 24 h
A549 cells [7] = assay: Annexin V-FITC/PI double staining analysis; format: cell-based, human; conditions: 48 h, different concentrations
Summary of the method: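 A549 cells were treated with several concentrations of test compound, stained with annexin-V and propidium iodide, and analysed by FACS. Live, early apoptotic, late apoptotic and necrotic populations were quantified as percentages.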

CDK7 = assay: Western blot in A549 cells, CDK7; format: cell-based, human; conditions: western blot (Fig. S1)
[8] = Selectivity against normal cells, MRC-5; format: cell-based, human; conditions: human, MRC-5 normal foetal lung fibroblast cells
[9] = test system: normal human foetal lung fibroblast MRC-5 cell line; assay: Selectivity against normal cells, MRC-5; format: cell-based; conditions: lung cancer cells rather than normal lung cells (MRC-5)
CDK2 = assay: Western blot in A549 cells, CDK2; format: cell-based, human; conditions: 24 h
cyclin D1 = assay: Western blot in A549 cells, cyclin D1; format: cell-based, human; conditions: 24 h
nine melanoma cell lines = assay: GI50 evaluation, melanoma cell lines; format: cell-based, human; conditions: for GI50: Homo sapiens
Summary of the method: as §1

BAX = assay: Western blot in A549 cells, BAX; format: cell-based, human; conditions: 24 h
PARP = assay: Western blot in A549 cells, PARP and cleaved PARP; format: cell-based, human; conditions: 24 h
HCT15 = assay: GI50 evaluation, HCT15 colon adenocarcinoma; format: cell-based, human; conditions: cut-off value of 3 μM
Summary of the method: as §1

UO31 = assay: GI50 evaluation, UO31 renal cancer; format: cell-based, human; conditions: cut-off value of 3 μM
Summary of the method: as §1

[10] = test system: five breast cancer cell lines; assay: GI50 evaluation, breast cancer cell lines; format: cell-based, human; conditions: for GI50: Homo sapiens, read-out: calculated average GI50, breast cancer
Summary of the method: as §1

[11] = test system: four leukemic cancer cells; assay: GI50 evaluation, leukemic cancer cells; format: cell-based, human; conditions: from average GI50
Summary of the method: as §1

ACHN = assay: GI50 evaluation, ACHN renal cancer; format: cell-based, human; conditions: cut-off value of 3 μM
Summary of the method: as §1

COLO205 = assay: GI50 evaluation, COLO205 colon cancer; format: cell-based; conditions: Homo sapiens, COLO 205, read-out: GI50, COLO205
Summary of the method: as §1

HCC2998 = assay: GI50 evaluation, HCC2998 colon cancer; format: cell-based; conditions: Homo sapiens, HCC 2998, read-out: GI50, HCC2998
Summary of the method: as §1

[12] = read-out: GI50 range, CNS cancer
[13] = read-out: calculated average GI50, CNS cancer
[14] = read-out: GI50 range, renal cancer
[15] = read-out: calculated average GI50, renal cancer
[16] = Homo sapiens, read-out: GI50 range, non-small cell lung cancer
[17] = Homo sapiens, read-out: calculated average GI50, non-small cell lung cancer
[18] = read-out: GI50 range, colon cancer
[19] = read-out: calculated average GI50, colon cancer
[20] = read-out: GI50 range, ovarian cancer
[21] = read-out: calculated average GI50, ovarian cancer
[22] = read-out: calculated average GI50, melanoma

CCCCCCCCCCCCCCCCCCOc1ccccc1CC(=O)OCC[N+](C)(C)C.[I-] [Compound 6]
number of cell lines out of 58 inhibited by more than 50% (58 cancer cell lines): 50 | number of cell lines out of 58 inhibited by more than 100% (58 cancer cell lines): 9 | GI50 [1, 12]: 1230 to 2030 nM | GI50 [1, 13]: 1590 nM | caspase 8 cleavage (caspase 8): cleavage of caspase 8 | CDK8 protein level (CDK8): no dose-dependent inhibition | inhibition at 10 µM (H322M): 33.5% | CDK4 protein level (CDK4): dose-dependent inhibition | GI50 (eight renal cancer cells; [14]): 490 to 1750 nM | GI50 (eight renal cancer cells; [15]): 1350 nM | average fold increase compared to the potency of edelfosine, renal cancer (eight renal cancer cells; from average GI50): 18.5 fold | GI50 [2]: 1600 nM | fold increase compared to the potency of edelfosine, prostate cancer ([2]; from average GI50): 33.5 fold | inhibition at 10 µM ([3]; Homo sapiens, read-out: % growth inhibition (range) against H460, A549, HOP62, HOP92, and H522 cell lines, 10 µM): 88.5 to 114% | GI50 [3, 16]: 1250 to 2170 nM | GI50 [3, 17]: 1620 nM | average fold increase compared to the potency of edelfosine, NSCLC ([3]; from average GI50): 15.5 fold | formation of phospho-Rb (p-Rb) (phospho-Rb (p-Rb)): inhibited dose-dependently | counts of cells in G0/G1 phase (A549 cells [4]): increased dose-dependently | counts of cells in the S and G2/M phases (A549 cells [4]): decreased in a dose-dependent pattern | GI50 [5, 18]: 1590 to 2960 nM | GI50 [5, 19]: 1910 nM | average fold increase compared to the potency of edelfosine, colon cancer ([5]; from average GI50): 4 fold | GI50 [6, 20]: 650 to 9840 nM | GI50 [6, 21]: 2640 nM | fold increase compared to the potency of edelfosine, ovarian cancer ([6]; from average GI50): 9.5 fold | CDK1 protein level (CDK1): no dose-dependent inhibition | CDK6 protein level (CDK6): dose-dependent inhibition | apoptosis induction (early apoptosis population) (A549 cells [7]): increase in the portion of cells that entered the early apoptosis state | necrosis (A549 cells [7]): no significant necrosis | CDK7 protein level (CDK7): no dose-dependent inhibition | GI50 [8]: 16700 nM | selectivity index, average [9]: 10.31 | selectivity index, range [9]: 7.70–13.36 | CDK2 protein level (CDK2): dose-dependent inhibition | cyclin D1 protein level (cyclin D1): dose-dependent inhibition | GI50 (nine melanoma cell lines; read-out: GI50 range, melanoma): 1570 to 2340 nM | GI50 (nine melanoma cell lines; [22]): 1730 nM | BAX level (BAX): dose-dependent upregulation of BAX | PARP cleavage (PARP): dose-dependent PARP cleavage

CCCCCCCCCCCCCCCCCCOc1ccccc1CC(=O)OCC[N+](CC)(CC)CC.[I-] [Compound 8]
number of cell lines out of 58 inhibited by more than 50% (58 cancer cell lines): 49 | number of cell lines out of 58 inhibited by more than 100% (58 cancer cell lines): 10 | GI50 [1, 12]: 970 to 1620 nM | GI50 [1, 13]: 1350 nM | fold increase compared to the potency of edelfosine, CNS cancer ([1]; from average GI50): more than 15 fold | GI50 relative to cut-off, HCT15 (HCT15): outside the applied cut-off window | GI50 [3, 16]: 1100 to 4030 nM | GI50 [3, 17]: 1800 nM | GI50 relative to cut-off, UO31 (UO31): more than the applied cut-off value | GI50 [5, 18]: 1040 to 4390 nM | GI50 [5, 19]: 1880 nM | GI50 [10]: 1430 nM | fold increase compared to the potency of edelfosine, breast cancer ([10]; from average GI50): ~47 fold | GI50 [6, 20]: 920 to 7580 nM | GI50 [6, 21]: 2670 nM | average fold increase compared to the potency of edelfosine, leukemia [11]: 13 fold | GI50 relative to cut-off, ACHN (ACHN): more than the applied cut-off value | GI50 (nine melanoma cell lines; read-out: GI50 range, melanoma): 880 to 1900 nM | GI50 (nine melanoma cell lines; [22]): 1330 nM | average fold increase compared to the potency of edelfosine, melanoma (nine melanoma cell lines; from average GI50): 29 fold

CCCCCCCCCCCCCCCCCCOc1ccccc1CC(=O)OCC[N+]1(C)CCCC1.[I-] [Compound 9]
number of cell lines out of 58 inhibited by more than 50% (58 cancer cell lines): 43 | number of cell lines out of 58 inhibited by more than 100% (58 cancer cell lines): 3 | GI50 [1, 12]: 1260 to 2830 nM | GI50 [1, 13]: 1820 nM | GI50 relative to cut-off, HCT15 (HCT15): outside the applied cut-off window | GI50 [3, 16]: 1220 to 8220 nM | GI50 [3, 17]: 2670 nM | GI50 relative to cut-off, UO31 (UO31): more than the applied cut-off value | GI50 [5, 19]: 2170 nM | GI50 [6, 20]: 1520 to 18900 nM | GI50 [6, 21]: 6300 nM | GI50 relative to cut-off, ACHN (ACHN): more than the applied cut-off value | GI50 (nine melanoma cell lines; read-out: GI50 range, melanoma): 1630 to 2820 nM | GI50 (nine melanoma cell lines; [22]): 2070 nM

CCCCCCCCCCCCCCCCCCOc1ccccc1CC(=O)OCC[N+]1(C)CCCCC1.[I-] [Compound 10]
number of cell lines out of 58 inhibited by more than 50% (58 cancer cell lines): 31 | number of cell lines out of 58 inhibited by more than 100% (58 cancer cell lines): 6 | GI50 [1, 12]: 1390 to 2930 nM | GI50 [1, 13]: 1920 nM | GI50 relative to cut-off, HCT15 (HCT15): outside the applied cut-off window | GI50 [3, 16]: 1320 to 5780 nM | GI50 [3, 17]: 2350 nM | GI50 relative to cut-off, UO31 (UO31): more than the applied cut-off value | GI50 [5, 19]: 2160 nM | GI50 [6, 20]: 1540 to 18200 nM | GI50 [6, 21]: 6280 nM | GI50 relative to cut-off, ACHN (ACHN): more than the applied cut-off value | GI50 (nine melanoma cell lines; read-out: GI50 range, melanoma): 1700 to 2790 nM | GI50 (nine melanoma cell lines; [22]): 2070 nM

CCCCCCCCCCCCCCCCCCOCC(COP(=O)([O-])OCC[N+](C)(C)C)OC (centres unmarked) [edelfosine, reference compound]
GI50 [1, 12]: 8750 to 58500 nM | GI50 [1, 13]: 21400 nM | GI50 (eight renal cancer cells; [14]): 12100 to 72800 nM | GI50 (eight renal cancer cells; [15]): 25000 nM | GI50 (COLO205): 2650 nM | GI50 [2]: > 53600 nM | GI50 [3, 16]: 7050 to 46800 nM | GI50 [3, 17]: 25200 nM | GI50 [5, 18]: 2380 to 14700 nM | GI50 [5, 19]: 7800 nM | GI50 [10]: > 67200 nM | GI50 [6, 20]: 6670 to 42300 nM | GI50 [6, 21]: 25200 nM | GI50 (HCC2998): 2380 nM | GI50 (nine melanoma cell lines; read-out: GI50 range, melanoma): 15400 to 98400 nM | GI50 (nine melanoma cell lines; [22]): 38700 nM
